In ChEMBL document CHEMBL4513216, “Probing the Open Global Health Chemical Diversity Library for Multistage-Active Starting Points for Next-Generation Antimalarials” (ACS Infect Dis, 2020):

Test: Toxicity liver stage against HepG2, at 10uM
Type: cell-based
Design: test concentration 10 uM, cell line HepG2-A16-CD81EGFP
Settings: human, HepG2-A16-CD81EGFP cells; read-out: INHIBITION
Summary of the method: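 Uninfected HepG2-A16-CD81EGFP cells, 3 × 10^3 per well, 1536-well, plated on prespotted compound at 10 μM final, parasite-free screening media added to match infected plates; puromycin 10 μM positive, DMSO 0.5% negative; run in parallel with 48 h PbLuc assay at 37 °C, 5% CO2; viability by CellTiter-Glo luminescence, normalized to controls.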

SMILES | cytotoxicity at 10 µM [%]
Cc1ccnc(NCc2ccccc2N2CCOCC2)n1 | -0.268
CCCNC(=O)CN1CCC(C(=O)Nc2cnn(CC)c2)CC1 | -2.04
Cc1cccc(Cn2c(=O)[nH]c3csnc3c2=O)c1 | 3.46
CC1CN(CCc2ccncc2)CCO1 (centres undefined) | -1.99
CCc1cnc(CN(C(C)=O)C2CCN(CC(=O)N3CCCC3)C2)o1 (centres undefined) | -6.63
CCN(CC)Cc1ccccc1NCc1c(C)noc1C | -2.04
CS(=O)(=O)NC1CCc2[nH]c(=O)ccc2C1 (centres undefined) | 3.46
CNc1snc(C)c1C(=O)N1CCCC(n2nc(C)cc2C)C1 (centres undefined) | -2.74
Cn1ncc2c(NCC3CCCN3c3cccnn3)ncnc21 (centres undefined) | -11.9
CC(C)(C)CNC(=O)CNC(=O)C1CC1 | -1.15
Cc1sc2nc(C(F)(F)F)nc(N3CCN(S(C)(=O)=O)CC3)c2c1C | -8.07
Cc1nsc(N2CCCN(c3ccc(C#N)cn3)CC2)n1 | -1.32
CC1(C)CN(C(=O)c2ncc(F)cc2F)CCC1(O)CN1CCOCC1 (centres undefined) | -8.37
Cc1nc(CN2CCN(C(=O)c3sccc3C3CC3)CC2)cs1 | 3.61
CC(NC(=O)CCCc1ccc(Cl)cc1)c1nnn[nH]1 (centres undefined) | 0.292
CS(=O)(=O)c1nccn1CCOc1ccc(F)cc1Cl | 13.1
Clc1ccc(C2(CNC3=NCCN3)CCCCC2)cc1 | 38.2
CCC(=O)c1ccccc1NN1c2ccccc2C(=O)C1(C)OC (centres undefined) | 8.57
Cc1ccc2c(c1)CN(C(=O)c1cnc(C)cn1)C(CN(C)C)CO2 (centres undefined) | -22.3
CCCC1c2cccn2CCN1S(=O)(=O)N1CCOCC1 (centres undefined) | 1.26
Cc1nnc(NC(=O)c2cc(S(=O)(=O)N3CCSCC3)c[nH]2)s1 | -7.01

SMILES | cytotoxicity at 10 µM [%]
O=C(CN1CCc2cncnc2C1)NC1CCCCNC1=O (centres undefined) | 7.36
CC(NC(=O)NCCCn1cncn1)c1ccncc1 (centres undefined) | -15.9
COCCN(C(=O)c1ccn(-c2ccc(OC)cc2)n1)C(C)C(N)=O (centres undefined) | 0.337
CC(C)NC(=O)c1csc(NC2CC2)n1 | -2.72
NC(=O)c1ccc(N2CCCCC2)c(NC(=O)c2cc(Br)ccc2Cl)c1 | 59.6
COc1cccc(OCC(=O)Nc2cc(C)cnc2OC)c1 | -11.4
Cc1nnc([C@@H]2CC[C@@H]3[C@@H](CCN3S(C)(=O)=O)O2)o1 | -79.1
Cn1cc(C(=O)Nc2cc(F)ccc2OCC2CCCO2)ccc1=O (centres undefined) | -7.09
CC(C)(C)CCN1CCC(c2nnc(Cn3cccn3)n2C2CC2)CC1 | 8.19
COc1ccccc1C(O)CNC(=O)Nc1cccnc1OC (centres undefined) | -14.7
NS(=O)(=O)c1ccc(F)c(C(=O)NCCSc2ccccn2)c1 | -9.11
CCSCC(C)NCc1cc(-c2ccco2)on1 (centres undefined) | 1.29
COc1cccc(C(=O)N2CCN(Cc3nc(C(C)C)no3)CC2)c1 | -18.7
COCC(=O)N(Cc1ccc2[nH]ccc2c1)C1CC1 | -2.46
CCn1cc(S(=O)(=O)NCC(OC)c2ccccc2)cn1 (centres undefined) | 1.64
Nc1nnc(CCCNC(=O)c2ccc(C3CCCNC3)cc2)s1 (centres undefined) | -1.28
COc1cccc(-c2nc(C)c(C(=O)N[C@H](CO)CCSC)s2)c1 | 4.63
CC(C)CC(=O)N1CCCC1c1ccsc1 (centres undefined) | 2.96
Cc1cnc(C(=O)N2CCC(C(=O)c3cc(F)ccc3F)CC2)cn1 | -5.88
COCCN1CC2(CCOCC2)c2cc(NC(=O)C3CC=CC3)ccc21 | -109
CSCC(=O)NC(Cc1ccc(C)cc1)c1ccccn1 (centres undefined) | 1.23

SMILES | cytotoxicity at 10 µM [%]
CCOCCN1CCN(Cc2nc(C3CC3)no2)CC1CC (centres undefined) | -5.75
Cc1ccccc1C1(C(=O)NCCN(C)C)CCOCC1 | -1.95
CC(Cc1ccco1)NC(=O)NCc1ncnn1C (centres undefined) | 2.02
COC(=O)NCC(=O)N1CCCn2nc(CN3CC[C@H](F)C3)cc2C1 | 13
O=C(c1cnccn1)N1CCN(Cc2cccnc2)c2ncccc2C1 | -1.52
CCc1c(C)nc(C2CCCN2C(=O)c2cc(C)no2)nc1O (centres undefined) | -5.75
O=C(Cc1ccc(O)c(Cl)c1)N1CCCCC1CCn1cccn1 (centres undefined) | -13.6
Cn1nc(CNC(=O)c2cccc(C(F)(F)F)c2)c2c1CCOC2 | 4.07
COC1COC2(CCN(Cc3ccc4c(c3)OCO4)CC2)C1 (centres undefined) | 0.729
CNc1ncc(C(=O)N2CCOC(C(=O)NC3CCCC3)C2)cn1 (centres undefined) | 12.2
CC(=O)N1CCCC2(C1)CN(C(=O)C1CCCCC1)CCO2 (centres undefined) | 2.08
CCOc1ccnc(N2CCN(C(=O)c3cccc(C#N)c3)CC2)n1 | -3.34
Cc1csc(C2CCCCN2C(=O)c2c[nH]c(C)n2)n1 (centres undefined) | -33.7
CCn1ncc(C(=O)NCc2ccc(C)c(OC)c2)c1C(F)(F)F | 10.2
CC(C)c1nn(C)c(N2CCOCC2)c1CNCCS(C)(=O)=O | -8.36
CCCN1CCCn2c(nc(CNC(=O)c3ccsc3)cc2=O)C1 | 6.89
CSCCC(CO)NC(=O)c1ccc2[nH]/c(=N\S(C)(=O)=O)sc2c1 (centres undefined) | -6.96
Cc1nc(NC(=O)NC2CC(=O)N(C)C2)nn1C(C)C (centres undefined) | -8.15
CCNC(=O)N1CCc2ccc(NC(=O)C(C)c3ccsc3)cc21 (centres undefined) | -3.41
CCCc1cc(C(=O)N2C[C@@H](C)[C@](O)(C3CCC3)C2)[nH]n1 | 10.1
CO[C@H]1CCN(S(=O)(=O)c2cn(C)cn2)[C@H]1Cc1ccccc1 | 6.19

SMILES | cytotoxicity at 10 µM [%]
CC(C)c1nnc2n1CCN(C(=O)COc1ccc(C(N)=O)cc1)C2 | 0.0102
CN(C)C(=O)c1noc2c1CN(C(=O)CCC1CCCCN1C)CC2 (centres undefined) | -2.74
COCc1nnc(C(=O)N2CCCC(O)C2)o1 (centres undefined) | 1.31
COCc1ccc(OC)c(CNC2CCCNC2=O)c1 (centres undefined) | 3.66
Cc1ccc(NCCCNC(=O)C2CC3(CCNCC3)CN2C)nc1 (centres undefined) | 6.07
COCCNC(=O)[C@@H]1C[C@@H]2CCN(c3ncccn3)C[C@H]2O1 | -2.48
CCc1nnsc1C(=O)N1CCN(CC(O)C(C)(C)C)CC1 (centres undefined) | 0.542
CC(C)(C)Nc1c(C2CCCN(C(=O)C3CC3)C2)nc2ccccn12 (centres undefined) | 8.07
COCCN1CCN(S(C)(=O)=O)Cc2cccnc21 | 5.7
CCN1C(=O)CO[C@@H]2CN(C(=O)C3CCOCC3)C[C@H]21 | -78.2
Cc1cc(OCC(=O)N2CCCC(c3noc(C)n3)C2)no1 (centres undefined) | -0.0722
CC(C)Nc1ncnc2c1CCN(C(=O)c1ccccc1F)CC2 | -86.7
O=S(=O)(NCCn1ccc(-c2cccs2)n1)C1CC1 | -0.297
CNc1ncccc1CN1CCN2CCN(C)CC2C1 (centres undefined) | -2.46
Cc1cnn(CCC(=O)NCc2ccc(N(C)C)c(C)c2)c1 | -3.03
O=C(COc1coc(CN2CCCC2)cc1=O)Nc1ccc(Cl)c(Cl)c1 | 0.0723
Cc1oncc1C(=O)N1CCC2(CCN(Cc3cccnc3)C2=O)C1 (centres undefined) | -144
Cc1c(CNCCCOc2cccnc2)c2ccccc2n1CC(N)=O | -145
FC(F)Oc1ccc(CN2CCOC3(CCOCC3)C2)cc1Cl | -6.58
CN(Cc1ccc(-n2cccn2)cc1)c1nc(N)nc2c1CCNCC2 | 6.99
COc1cc2c(cc1OC)C(=O)C(Sc1nnnn1C)C2 (centres undefined) | -13.7
